This note sets out measurements from ChEMBL document CHEMBL1150329, “The discovery of fused pyrrole carboxylic acids as novel, potent D-amino acid oxidase (DAO) inhibitors” (Bioorg Med Chem Lett, 2008).

The target in one assay is D-amino-acid oxidase (Homo sapiens, UniProt P14920). In words: Inhibition of human DAO.
Another assay deals with Cytochrome P450 3A4 (Homo sapiens, UniProt P08684). In words: Inhibition of CYP3A4. Type of assay: ADME.
For a further assay, the target named is Cytochrome P450 2D6 (Homo sapiens, UniProt P10635). In words: Inhibition of CYP2D6. Type of assay: ADME.
Chain of Cytochrome P450 2D6 (P10635 whole entry): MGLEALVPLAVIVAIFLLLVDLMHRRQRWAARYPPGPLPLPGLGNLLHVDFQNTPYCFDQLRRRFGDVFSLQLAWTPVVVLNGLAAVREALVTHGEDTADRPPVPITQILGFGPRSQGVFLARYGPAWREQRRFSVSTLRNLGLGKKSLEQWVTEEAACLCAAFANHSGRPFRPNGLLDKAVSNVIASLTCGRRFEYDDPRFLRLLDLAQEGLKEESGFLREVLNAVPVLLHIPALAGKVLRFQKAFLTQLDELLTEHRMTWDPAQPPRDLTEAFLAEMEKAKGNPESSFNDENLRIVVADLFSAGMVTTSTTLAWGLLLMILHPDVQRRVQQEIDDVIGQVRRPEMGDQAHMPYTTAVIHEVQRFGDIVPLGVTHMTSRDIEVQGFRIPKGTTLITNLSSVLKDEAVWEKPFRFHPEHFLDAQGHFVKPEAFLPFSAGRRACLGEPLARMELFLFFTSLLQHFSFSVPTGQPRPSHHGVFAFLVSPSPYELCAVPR
The nature of assay [1]: Inhibition of CYP3C9. The class given is ADME.
For the next assay, the target named is T1, D-aspartate oxidase (Homo sapiens, UniProt Q99489).
T1 sequence (Q99489 whole entry): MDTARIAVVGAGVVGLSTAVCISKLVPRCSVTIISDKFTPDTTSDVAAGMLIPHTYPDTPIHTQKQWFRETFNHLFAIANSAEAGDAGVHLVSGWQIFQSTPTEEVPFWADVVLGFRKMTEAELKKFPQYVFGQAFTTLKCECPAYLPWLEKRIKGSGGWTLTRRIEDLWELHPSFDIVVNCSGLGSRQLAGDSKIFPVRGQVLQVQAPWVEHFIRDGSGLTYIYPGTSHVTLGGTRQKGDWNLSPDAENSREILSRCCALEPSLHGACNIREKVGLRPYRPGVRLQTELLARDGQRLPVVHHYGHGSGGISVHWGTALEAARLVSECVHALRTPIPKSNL
The experiment in a line: Inhibition of human DDO.

Assay [2] deals with Rattus norvegicus. The experiment in a line: Ex vivo inhibition of DAO in ip dosed rat kidney. The class given is functional, organism-based. The method in brief: (§1)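 Rats were given 25, 75 or 150 mg/kg ip. DAO enzyme activity was measured ex vivo in kidney and cerebellum at 1, 2 and 4 h after dosing and compared with vehicle-dosed rats. Time and treatment effects were tested by two-way ANOVA, with Bonferroni post tests for individual dose-versus-vehicle comparisons.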

The subject of assay [3] is Rattus norvegicus. In words: Ex vivo inhibition of DAO in rat cerebellum at 25 mg/kg, ip after 1 hr. Type of assay: functional, organism-based. Further details: dose 25 mg/kg. The method, boiled down:
as §1

Assay [4] relates to Rattus norvegicus. In words: Ex vivo inhibition of DAO in ip dosed rat cerebellum. The class given is functional, organism-based. The method, boiled down: as §1

Calls of active or inactive are those of the source. The rule behind the calls is not given here.

A word on the IC50: it is the concentration at which inhibition is half-maximal.

Chain of D-amino-acid oxidase (P14920 whole entry): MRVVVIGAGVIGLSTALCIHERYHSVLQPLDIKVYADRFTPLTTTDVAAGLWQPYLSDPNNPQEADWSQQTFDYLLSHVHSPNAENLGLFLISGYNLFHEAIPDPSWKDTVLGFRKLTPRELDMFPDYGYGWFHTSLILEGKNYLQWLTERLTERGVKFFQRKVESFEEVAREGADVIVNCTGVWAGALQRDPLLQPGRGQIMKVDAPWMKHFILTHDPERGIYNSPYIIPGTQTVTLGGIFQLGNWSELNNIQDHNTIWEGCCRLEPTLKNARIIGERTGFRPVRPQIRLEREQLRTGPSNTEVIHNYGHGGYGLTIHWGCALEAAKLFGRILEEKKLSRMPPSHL
Chain of Cytochrome P450 3A4 (P08684 whole entry): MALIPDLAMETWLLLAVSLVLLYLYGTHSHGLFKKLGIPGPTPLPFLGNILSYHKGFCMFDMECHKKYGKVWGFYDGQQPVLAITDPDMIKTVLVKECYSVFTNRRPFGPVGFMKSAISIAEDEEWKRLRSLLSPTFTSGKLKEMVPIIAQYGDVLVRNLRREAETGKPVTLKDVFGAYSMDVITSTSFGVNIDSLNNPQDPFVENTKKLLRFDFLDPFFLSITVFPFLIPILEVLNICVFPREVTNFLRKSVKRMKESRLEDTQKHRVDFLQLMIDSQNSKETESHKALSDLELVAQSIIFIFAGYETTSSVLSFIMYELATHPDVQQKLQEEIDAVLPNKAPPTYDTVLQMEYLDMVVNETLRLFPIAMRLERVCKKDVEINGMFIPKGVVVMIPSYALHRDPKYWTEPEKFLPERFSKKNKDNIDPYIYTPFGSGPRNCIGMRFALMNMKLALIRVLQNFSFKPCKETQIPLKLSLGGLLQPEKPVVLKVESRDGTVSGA

Take `N#Cc1csc2cc(C(=O)O)[nH]c12`: the IC50 on D-amino-acid oxidase stood at 1.15 µM.

`O=C(O)c1cc2occ(Cl)c2[nH]1` displayed an IC50 against D-amino-acid oxidase of 1.43 µM.

Take `O=C(O)c1cc2sccc2[nH]1`: the IC50 against Cytochrome P450 3A4 was above 10 µM; on D-amino-acid oxidase, 0.245 µM; against Cytochrome P450 2D6, above 10 µM; in assay [1], above 10 µM.

`O=C(O)c1cc2occ(-c3cccnc3)c2[nH]1`: on D-amino-acid oxidase, the half-maximal inhibitory concentration (IC50) was above 5 µM.

On to `O=C(O)c1cc2ccccc2[nH]1` [INDOLE-2-CARBOXYLIC ACID], for which the IC50 against D-amino-acid oxidase is 0.745 µM; against D-aspartate oxidase, above 5 µM.

In the case of `O=C(O)c1ccc[nH]1`, the IC50 at D-amino-acid oxidase is above 5 µM.

Consider `O=C(O)c1cc2occc2[nH]1`, for which the IC50 against Cytochrome P450 3A4 was above 10 µM; on Cytochrome P450 2D6, above 10 µM; against D-aspartate oxidase it was above 5 µM; in assay [1], above 10 µM. The outcome in the assay with Rattus norvegicus [2] and in the assay on Rattus norvegicus [4] was Active. Also, in the assay on Rattus norvegicus [3], the outcome was inactive.

Compound `O=C(O)c1cc2scnc2[nH]1` had an IC50 on D-amino-acid oxidase of 0.516 µM.

As for `Cc1oc2cc(C(=O)O)[nH]c2c1C`, the 50% inhibitory concentration (IC50) at D-amino-acid oxidase was above 5 µM.

At D-amino-acid oxidase, `O=C(O)c1cc2oc(-c3ccc(Cl)cc3Cl)cc2[nH]1` showed an IC50 above 5 µM.

For `O=C(O)c1cc2oc(-c3ccccc3)cc2[nH]1`, the IC50 on D-amino-acid oxidase is above 5 µM.

At D-amino-acid oxidase, `O=C(O)c1cc2oc(-c3cccc(Cl)c3)cc2[nH]1` displayed an IC50 above 5 µM.

`O=C(O)c1cc2oc(-c3ccc(Cl)cc3)cc2[nH]1` displayed an IC50 against D-amino-acid oxidase above 5 µM.

As to `O=C(O)c1cc2ncsc2[nH]1`, at D-amino-acid oxidase, it took 4.2 µM to reach half-maximal inhibition (IC50). This lies in the single-digit micromolar range.

For `O=C(O)c1cc(Cl)c(Cl)o1`, the IC50 against D-amino-acid oxidase is 0.343 µM; on D-aspartate oxidase, above 5 µM.

`O=C(O)c1cc2oc(Cl)cc2[nH]1` came in with an IC50 on D-amino-acid oxidase above 5 µM.

Regarding `O=C(O)c1cc2occ(-c3cccc(Cl)c3)c2[nH]1`, the IC50 on D-amino-acid oxidase is above 5 µM.

At D-amino-acid oxidase, `O=C(O)c1cc2[nH]ncc2[nH]1` displayed an IC50 above 5 µM.

At D-amino-acid oxidase, `O=C(O)c1cc2sc(Cl)cc2[nH]1` had an IC50 above 5 µM.

For `O=C(O)c1cc2ccsc2[nH]1`, the IC50 at D-amino-acid oxidase worked out at 0.269 µM.

On to `Oc1noc2cc(Cl)ccc12`, for which, on D-aspartate oxidase, the IC50 was above 5 µM.

For `O=C(O)c1cc2occ(CO)c2[nH]1`, on D-amino-acid oxidase, the IC50 is above 5 µM.

The compound `O=C(O)c1cc2ocnc2[nH]1` yielded an IC50 at D-amino-acid oxidase above 5 µM.

`O=C(O)c1cc2occ(-c3ccc(Cl)cc3)c2[nH]1` yielded an IC50 against D-amino-acid oxidase above 5 µM.
